Here are results for 87 compounds from PubChem BioAssay AID493237 (Broad Institute, 2011).

Each structure is given as a SMILES string. Where “and” joins values, the source holds several entries; their conditions need not be identical. Equal values may be shown once. Calls of active or inactive are those of the source.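 Rule for the calls: active = fitted curve reaching 40% activation at a concentration no higher than the top valid dose tested; inconclusive = flat curve between 30 and 70% activation, or poor fit; inactive = the rest, including opposite-direction effects.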

Assay [1] in a line: HRE-luciferase activation in iron medium, dose response, mechanism study for HIF pathway activator project, cell-based, U2OS, luminescence, dry powder, set 2 (AID 493237). The note with it: U2OS HRE-luciferase reporter, iron condition, luminescence; at 38 µM (top of the series). Summed up: (§1)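 System: human U2OS osteosarcoma cells with stable 3×HRE-driven luciferase reporter / Also added: ferric nitrate at 50 µM final, added before compound / Times: 24 h pre-dosing growth, 24 h compound exposure, 37 °C / Technique: luciferase luminescence with Steady-Glo reagent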

Assay [2] has as its system U2OS HRE-luciferase reporter, iron condition, luminescence. Described as above. Summed up: as §1

Turning to `Oc1ccc(CNC2Cc3ccccc3C2)c2cccnc12`, in assay [1], the activation was -38.8% (inactive).

For the compound `Cc1cccc(Nc2nc(-c3ccccn3)nnc2-c2ccccc2)n1`, the AC40 in assay [2] was 27.2 µM.

Turning to `O=C(Nc1ncc(-c2ccccc2)o1)c1cc(-c2ccccc2)on1`, in assay [1], the activation was -19.3% (inactive).

Consider `O=C(NC1Cc2ccccc2C1)c1cc(-c2ccccc2)on1`, for which the AC40 in assay [2] was > 38 µM (inactive).

`c1ccc(-c2nnc(-c3ccccn3)nc2NCCN2CCOCC2)cc1`: the AC40 in assay [2] is 19.4 µM.

Take `C[C@@H](Nc1nc(-c2ccccn2)nnc1-c1ccccc1)c1ccccc1`: the AC40 in assay [2] was 8.05 µM.

Regarding `c1ccc(-c2nnc(-c3ccccn3)nc2Nc2nc3ccccc3s2)cc1`, the activation in assay [1] is 21.8% (inactive).

Regarding `CC(C)(C)CCNc1nc(-c2ccccn2)nnc1-c1ccccc1`, the AC40 in assay [2] is 10.2 µM and 8.22 µM.

As to `c1ccc(-c2nnc(-c3ccccn3)nc2N2CCC(c3ccccc3)C2)cc1` (configuration not stated), in assay [2], the AC40 was 18.7 µM.

Turning to `c1ccc(-c2ccc(CNc3nc(-c4ccccn4)nnc3-c3ccccc3)cc2)cc1`, the AC40 in assay [2] was 9.52 µM.

On to `CC(C)(C)CCNC(=O)c1cc(-c2ccccc2)on1`, for which the AC40 in assay [2] is 8.89 µM.

For the compound `Oc1ccc(CNC2CCc3ccccc32)c2cccnc12` (configuration not stated), the activation in assay [1] is -45.6% (inactive).

Take `CCCCNC(=O)c1cc(-c2ccccc2)on1`: the AC40 in assay [2] was 3.76 µM.

With `OCC1CCN(c2nc(-c3ccccn3)nnc2-c2ccccc2)CC1`, the activation in assay [1] is 37.3% (inactive).

For the compound `O=C(NCc1ccccc1)c1cc(-c2ccccc2)on1`, in assay [2], the AC40 was > 38 µM (inactive).

For the compound `Cn1c(-c2ccccc2)cnc1Nc1nc(-c2ccccn2)nnc1-c1ccccc1`, the activation in assay [1] is 11.2% (inactive).

With `c1ccc(-c2nnc(-c3ccccn3)nc2N2CCN(c3ccncc3)CC2)cc1`, the AC40 in assay [2] was 22.9 µM.

For `C=CCNc1nc(-c2ccccn2)nnc1-c1ccccc1`, in assay [2], the AC40 is 26.5 µM.

Take `Cc1ccc(Nc2nc(-c3ccccn3)nnc2-c2ccccc2)cn1`: the AC40 in assay [2] is 24.3 µM.

For `O=C(Nc1nc(-c2ccccc2)cs1)c1cc(-c2ccccc2)on1`, in assay [1], the activation is -4.82% (inactive).

Turning to `O=C(c1cc(-c2ccccc2)on1)N1CCC(N2CCCC2)CC1`, the activation in assay [1] was -1.29% (inactive).

Turning to `O=C(c1cc(-c2ccccc2)on1)N1CCN(c2ccncc2)CC1`, in assay [1], the activation is -11.7% (inactive).

With `Cc1ccc(CNc2nc(-c3ccccn3)nnc2-c2ccccc2)cc1C`, the AC40 in assay [2] is 6.44 µM.

Consider `C[C@@H](Nc1nc(-c2ccccn2)nnc1-c1ccccc1)C1CCCCC1`, for which the AC40 in assay [2] was 7.81 µM.

Take `CC1CN(Cc2ccc(O)c3ncccc23)CC(C)O1` (configuration not stated): in assay [1], the activation was -40% (inactive).

As for `c1ccc(-c2nnc(-c3ccccn3)nc2NCCc2ccccn2)cc1`, the AC40 in assay [2] was 24.3 µM.

In the case of `OCCCNc1nc(-c2ccccn2)nnc1-c1ccccc1`, the AC40 in assay [2] is 23.9 µM.

With `COc1cccc(CNc2nc(-c3ccccn3)nnc2-c2ccccc2)c1`, the AC40 in assay [2] is 10.7 µM.

As to `CN(C)CCNC(=O)c1cc(-c2ccccc2)on1`, in assay [1], the activation is 19.3% (inactive).

Turning to `O=C(c1cc(-c2ccccc2)on1)N1CCC(N2CCOCC2)CC1`, the activation in assay [1] is -12.6% (inactive).

In the case of `c1ccc(-c2nnc(-c3ccccn3)nc2NCC2CCOCC2)cc1`, in assay [1], the activation is 137% (inactive).

Regarding `CC(Nc1nc(-c2ccccn2)nnc1-c1ccccc1)c1ccccc1` (configuration not stated), in assay [2], the AC40 was 10.3 µM.

Consider `CC(C)(C)OC(=O)N1CCN(Cc2ccc(O)c3ncccc23)CC1`, for which, in assay [1], the activation is -18.7% (inactive).

Turning to `C[C@H](Nc1nc(-c2ccccn2)nnc1-c1ccccc1)C1CCCCC1`, the AC40 in assay [2] was 9.72 µM.

As to `O=C(NCC1CC1)c1cc(-c2ccccc2)on1`, the AC40 in assay [2] is 3.19 µM.

`O=C(Nc1ccc2ccccc2n1)c1cc(-c2ccccc2)on1`: in assay [1], the activation was -19.3% (inactive).

`O=C(NCCN1CCCCC1)c1cc(-c2ccccc2)on1`: the activation in assay [1] is 15.3% (inactive).

In the case of `Oc1ccc(CN2CCc3ccccc3C2)c2cccnc12`, in assay [1], the activation was -30.4% (inactive).

For the compound `O=C(c1cc(-c2ccccc2)on1)N1CCC(CO)CC1`, the activation in assay [1] was -15.4% (inactive).

For the compound `c1ccc(-c2nnc(-c3ccccn3)nc2N2CCC(N3CCOCC3)CC2)cc1`, in assay [2], the AC40 is 21 µM.

Regarding `O=C(NCCCO)c1cc(-c2ccccc2)on1`, in assay [2], the AC40 is 5.66 µM.

Turning to `Cn1c(NC(=O)c2cc(-c3ccccc3)on2)nc2ccccc21`, in assay [1], the activation is 7.37% (inactive).

Turning to `O=C(c1cc(-c2ccccc2)on1)N1CCc2cccnc21`, the activation in assay [1] was -8.92% (inactive).

In the case of `c1ccc(-c2nnc(-c3ccccn3)nc2NCCCN2CCOCC2)cc1`, the AC40 in assay [2] was 26.1 µM.

For the compound `Cc1cccc(CNc2nc(-c3ccccn3)nnc2-c2ccccc2)c1`, the AC40 in assay [2] is 8.97 µM.

With `O=C(NCCCCO)c1cc(-c2ccccc2)on1`, the AC40 in assay [2] is 1.29 µM.

Take `c1ccc(-c2nnc(-c3ccccn3)nc2Nc2cnc3ccccc3n2)cc1`: the AC40 in assay [2] was 24.8 µM.

For the compound `O=C(Nc1nnc(-c2ccccc2)s1)c1cc(-c2ccccc2)on1`, in assay [1], the activation is 2.91% (inactive).

As to `COc1ccccc1N1CCN(Cc2ccc(O)c3ncccc23)CC1`, the activation in assay [1] was -35.6% (inactive).

With `O=C(Nc1cnc2ccccc2c1)c1cc(-c2ccccc2)on1`, the activation in assay [1] was 14% (inactive).

For the compound `c1ccc(-c2cnc(Nc3nc(-c4ccccn4)nnc3-c3ccccc3)s2)cc1`, the activation in assay [1] is 1.03% (inactive).

As to `O=C(Nc1ncc2ccccc2n1)c1cc(-c2ccccc2)on1`, the AC40 in assay [2] is > 38 µM (inactive).

On to `CN(C)c1nc(-c2ccccn2)nnc1-c1ccccc1`, for which the AC40 in assay [2] was 24.5 µM.

As for `N#CC1(c2ccccc2)CCN(Cc2ccc(O)c3ncccc23)CC1`, the activation in assay [1] was -19.9% (inactive).

For `c1ccc(-c2nnc(Nc3nc(-c4ccccn4)nnc3-c3ccccc3)s2)cc1`, in assay [2], the AC40 was > 38 µM (inactive).

On to `CN1CCN(c2nc(-c3ccccn3)nnc2-c2ccccc2)CC1`, for which the AC40 in assay [2] was 25 µM.

In the case of `CC(C)(C)c1ccc(CNc2nc(-c3ccccn3)nnc2-c2ccccc2)cc1`, the AC40 in assay [2] is 20.6 µM.

As to `Cc1ccccc1CNc1nc(-c2ccccn2)nnc1-c1ccccc1`, the AC40 in assay [2] was 7.8 µM.

As to `c1ccc(-c2nnc(-c3ccccn3)nc2NCc2cccnc2)cc1`, the AC40 in assay [2] is 25.9 µM.

For `c1ccc(CCNc2nc(-c3ccccn3)nnc2-c2ccccc2)cc1`, the AC40 in assay [2] was 10.6 µM.

For the compound `O=C(NCCN1CCOCC1)c1cc(-c2ccccc2)on1`, the AC40 in assay [2] was 9.15 µM.

Take `c1ccc(-c2nnc(-c3ccccn3)nc2N2CCC(C3CCCCC3)C2)cc1` (configuration not stated): the activation in assay [1] was -30.3% (inactive).

Take `Cc1ccccc1CNC(=O)c1cc(-c2ccccc2)on1`: the activation in assay [1] was 15.4% (inactive).

Regarding `c1ccc(-c2cccc(CNc3nc(-c4ccccn4)nnc3-c3ccccc3)c2)cc1`, the AC40 in assay [2] was 10.1 µM.

For the compound `c1ccc(-c2csc(Nc3nc(-c4ccccn4)nnc3-c3ccccc3)n2)cc1`, in assay [2], the AC40 was > 38 µM (inactive).

As to `Cc1cccc(CNC(=O)c2cc(-c3ccccc3)on2)c1`, the activation in assay [1] is -17.5% (inactive).

As to `Cn1c(-c2ccccc2)cnc1NC(=O)c1cc(-c2ccccc2)on1`, the activation in assay [1] was 6.19% (inactive).

`O=C(NCCCN1CCOCC1)c1cc(-c2ccccc2)on1`: in assay [2], the AC40 is 10.3 µM.

In the case of `Cc1ccc(CNC(=O)c2cc(-c3ccccc3)on2)cc1`, in assay [1], the activation was -26.7% (inactive).

Turning to `O=C(Nc1nc2ccccc2s1)c1cc(-c2ccccc2)on1`, the activation in assay [1] is 9.12% (inactive).

`c1ccc(-c2nnc(-c3ccccn3)nc2NCc2ccccn2)cc1`: in assay [2], the AC40 was 15.9 µM.

With `Oc1ccc(CN2CCC3CCCCC3C2)c2cccnc12` (configuration not stated), in assay [1], the activation is -51.1% (inactive).

With `O=C(NC1CCc2ccccc2C1)c1cc(-c2ccccc2)on1` (configuration not stated), the activation in assay [1] is -15.1% (inactive).

Take `O=C(Nc1cn2ccccc2n1)c1cc(-c2ccccc2)on1`: the activation in assay [1] was -9.98% (inactive).

Take `CN1CCN(C(=O)c2cc(-c3ccccc3)on2)CC1`: in assay [1], the activation is -32.3% (inactive).

As for `Oc1ccc(CN2CCC(Cc3ccccc3)CC2)c2cccnc12`, in assay [1], the activation is -17.9% (inactive).

For `COc1ccc(CNc2nc(-c3ccccn3)nnc2-c2ccccc2)cc1`, in assay [2], the AC40 was 9.43 µM.

Take `OCC1CCN(Cc2ccc(O)c3ncccc23)CC1`: in assay [1], the activation is -24% (inactive).

`Cc1cccc(NC(=O)c2cc(-c3ccccc3)on2)n1`: in assay [2], the AC40 is > 38 µM (inactive).

Turning to `c1ccc(-c2nnc(-c3ccccn3)nc2NCC2CC2)cc1`, in assay [2], the AC40 was 24 µM.

As for `O=C(NCC1CCCCC1)c1cc(-c2ccccc2)on1`, the activation in assay [1] is 21.9% (inactive).

As to `c1ccc(-c2nnc(-c3ccccn3)nc2NCC2CCCCC2)cc1`, the AC40 in assay [2] was 9.8 µM.

On to `O=C(NCCCn1ccnc1)c1cc(-c2ccccc2)on1`, for which the AC40 in assay [2] was 4.5 µM.

With `Cc1ccc(NC(=O)c2cc(-c3ccccc3)on2)cn1`, the activation in assay [1] is -0.441% (inactive).

In the case of `c1ccc(CNc2nc(-c3ccccn3)nnc2-c2ccccc2)cc1`, the AC40 in assay [2] was 9.31 µM.

On to `Clc1cccc(CNc2nc(-c3ccccn3)nnc2-c2ccccc2)c1`, for which the AC40 in assay [2] is 11.6 µM.

Consider `Cc1ccc(CNc2nc(-c3ccccn3)nnc2-c2ccccc2)cc1`, for which the AC40 in assay [2] was 11.4 µM.
